Bioassay records (PubChem BioAssay)
HIV Env fusion: blocks HIV Env-driven cell-cell fusion; HeLa-JRFL Env/CEM21 cell fusion, luciferase; inhibition, % at 12.3 µM; 1.1% of 360,000 active;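 active = mean replicate inhibition score of at least 50 and every replicate individually at or above 50; inconclusive = only one of the two criteria met; inactive = mean below 50 and not all replicates reaching 50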
Glyco luc inh: blocks N-linked glycosylation in D54 reporter cells; D54 ERlucT glycosylation luciferase reporter, 24 h; percent of 100 nM tunicamycin response; reporter increase, % at 12.5 µM; 0.23% of 360,000 active;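 active = mean luciferase reporter signal, scaled so untreated is 0 and the glycosylation-blocking control 100, at or above a set limit in every replicate; inconclusive = mean reaches the limit but not every replicate does; inactive = mean below the limit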;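 also: luciferase carries N-glycosylation sites so blocking glycosylation raises the light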
SR-BI HDL uptake: mouse SR-BI HDL lipid transfer inhibition | Q61009 | ldlA[mSR-BI] CHO cells, DiI-HDL uptake fluorescence, 3 h | inhibition, % at 12.5 µM | 0.96% of 320,000 active | AID 488896;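 active = mean replicate inhibition of at least 70% and a set share of replicates each scoring 70 or more; inconclusive = meets just one of the two criteria; inactive = fails both criteria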
Target sequence (Q61009 whole entry, looked up): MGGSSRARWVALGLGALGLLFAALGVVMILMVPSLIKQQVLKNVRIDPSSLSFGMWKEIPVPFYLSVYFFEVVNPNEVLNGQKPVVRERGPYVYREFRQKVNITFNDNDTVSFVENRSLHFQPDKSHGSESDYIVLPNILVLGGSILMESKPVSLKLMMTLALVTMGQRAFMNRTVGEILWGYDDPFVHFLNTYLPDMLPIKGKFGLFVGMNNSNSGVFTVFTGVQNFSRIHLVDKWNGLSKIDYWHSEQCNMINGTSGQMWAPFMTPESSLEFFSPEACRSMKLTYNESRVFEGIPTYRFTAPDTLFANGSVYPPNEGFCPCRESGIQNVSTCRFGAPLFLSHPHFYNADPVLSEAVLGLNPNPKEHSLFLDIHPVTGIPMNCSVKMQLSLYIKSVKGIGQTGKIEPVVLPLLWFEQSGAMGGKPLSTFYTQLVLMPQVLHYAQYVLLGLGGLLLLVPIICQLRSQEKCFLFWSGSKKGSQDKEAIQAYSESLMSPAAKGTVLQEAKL
Rtt109 HAT inh: C. albicans Rtt109 histone acetyltransferase inhibition | 0.16% of 330,000 active | Q5AAJ8 | purified Rtt109/Vps75, ThioGlo CoA-SH fluorescence, 4 h | inhibition, % at 34.9 µM;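 active = inhibition of at least 50% in every replicate; inconclusive = best replicate reaches 50% inhibition but some replicates fall short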
PglD inh: inhibitors of Campylobacter jejuni PglD acetyltransferase. purified PglD enzyme, DTNB colorimetric CoA detection. inhibition, % at 12.5 µM. 0.098% of 360,000 active. AID 602405; in the data active = inhibition above about 16%, passing the limit was not always enough; inconclusive = no clear call, values can overlap the other calls
SR-BI DiI-HDL act: enhances SR-BI lipid uptake from DiI-HDL; AID 504775; 0.096% of 320,000 active; activation, % at 12.5 µM; CHO ldlA[mSR-BI] cells, DiI-HDL uptake fluorescence, 3 h; 100 = double the neutral-control signal;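 active = mean replicate activation of at least 60% and every replicate at or above 60%; inconclusive = mean or all-replicate condition met, but not both; inactive = mean below 60% and not all replicates reaching 60%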
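Test system: SR-BI-overexpressing, LDLR-lacking CHO cells. Measured by: DiI fluorescence, bottom read. Medium: Ham's F12 with 0.5% BSA, HEPES 25 mM, pH 7.4. Timing: 3 h uptake period with compound, 37 °C.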
Hits are given with their value; 0 = inactive; ? = inconclusive; - = no result given; + = active, no number; [ ] = dose if it differs, or a comment. An excerpt weighted towards active compounds, which were near 1.9% of everything screened.

SMILES	HIV Env fusion	Glyco luc inh	SR-BI HDL uptake	Rtt109 HAT inh	PglD inh	SR-BI DiI-HDL act
O=C(NC1CCS(=O)(=O)C1)/C(=C\c1ccccc1)NC(=O)c1ccccc1 (centres undefined)	0	0	0	0	-	0
COC(=O)C[C@H]1C[C@H]2c3cc(NC(=O)CN(C)C)ccc3O[C@H]2[C@@H](CO)O1	0	-	-	-	0	-
CCCCNC(=S)N/N=C/C1=CCC2CC1C2(C)C (centres undefined)	84.4	0	0	0	0	0
CCOC(=O)[C@H]1[C@H]2COc3ccc(OC)cc3[C@@H]2N2C(=O)CN(Cc3ccc(Cl)cc3)C(=O)[C@@]12C	62.9	0	0	0	0	0
COC(=O)[C@]1(Cc2ccccc2)N[C@H](CN(C)S(=O)(=O)c2ccc(C(F)(F)F)cc2)[C@@H]2C(=O)N(Cc3ccccc3)C(=O)[C@@H]21	69.5	0	0	0	0	0
CCC(C)C(=O)Nc1ccc(S(=O)(=O)N2CCCC2)cc1 (centres undefined)	0	0	-	0	0	-
Cc1noc(C)c1C(=O)NC(C)C12CC3CC(CC(C3)C1)C2 (centres undefined)	0	0	0	0	-	0
COc1ccc(NC(=O)O/N=C/c2c(C)nn(C(C)(C)C)c2C)cc1	0	0	0	0	0	0
CO[C@@H]1CN(C)C(=O)c2cc(NC(=O)Nc3c(C)noc3C)ccc2OC[C@@H](C)N(CC2CC2)C[C@@H]1C	-	-	-	-	0	-
Cc1cc(C)c(-c2csc(NC(=O)/C=C/c3cccs3)n2)c(C)c1	63	0	0	0	0	0
CC(O)(CS(=O)(=O)Cc1cccc(C(F)(F)F)c1)C(=O)Nc1cccc(C(F)(F)F)c1 (centres undefined)	58.8	0	0	0	0	0
FC(F)(F)c1nc(-c2ccncc2)ncc1-c1nnnn1-c1ccccc1	0	0	0	0	-	0
COc1ccccc1-c1cn(CC[C@@H]2CC[C@H](NC(=O)c3ccccc3F)[C@@H](CO)O2)nn1	0	-	-	-	0	-
O=C(O)CCSc1nnc(-c2ccc3c(c2)OCO3)o1	69	0	0	0	0	0
CN(CC(=O)NC(=O)Nc1ccccc1F)Cc1ccccc1F	66	0	0	0	0	0
COc1cc(/C=C(/C#N)c2ccc(F)cc2)ccc1Oc1ccc([N+](=O)[O-])cn1	-	0	85	0	-	0
COCc1cn(CC[C@@H]2CC[C@@H](NC(=O)CCN3CCCCC3)[C@@H](CO)O2)nn1	0	-	-	-	0	-
C[C@@H]1CCCCO[C@H](CN(C)C(=O)CCC(F)(F)F)[C@H](C)CN([C@H](C)CO)C(=O)c2cc(NC(=O)CCC(F)(F)F)ccc2O1	86.6[16.7 µM]	-	-	-	0	-
COc1ccc(S(=O)(=O)N(C)C[C@H]2OCCCC[C@@H](C)Oc3ccc(NC(=O)CCCN(C)C)cc3C(=O)N([C@@H](C)CO)C[C@@H]2C)cc1	0	-	-	-	0	-
Cc1cc(C(=O)N/N=C/c2ccc([N+](=O)[O-])cc2)c2ccccc2n1	0	0	0	0	0	0
CN1C(=O)c2cc(NC(=O)c3cccs3)ccc2OC[C@H]2O[C@H](CC(=O)NCC(F)(F)F)CC[C@H]21	0	-	-	-	0	-
COc1ccc(-c2nc(NC(=O)c3ccco3)sc2C)cc1	0	0	-	-	0	-
CS(=O)(=O)Nc1ccc2c(c1)[C@H]1C[C@H](CC(=O)N3CCc4ccccc4C3)O[C@H](CO)[C@H]1O2	63[16.7 µM]	-	-	-	0	-
C#CCn1c(S(=O)(=O)Cc2ccc(C)cc2)nc(-c2ccccc2)c1-c1ccccc1	146.1	0	0	0	0	0
COc1ccc(-[n+]2c(C)cc(/C=C3\Sc4ccccc4N3C)cc2C)cc1	0	0	0	74	-	0
SMILES	HIV Env fusion	Glyco luc inh	SR-BI HDL uptake	Rtt109 HAT inh	PglD inh	SR-BI DiI-HDL act
COc1cccc(CNc2nc3cc(-c4ccc(OC)c(OC)c4)sc3c(=O)n2C)c1	59.6	0	-	-	0	-
C=CCn1c(SCC(=O)Nc2ccc(F)cc2F)nc2c([nH]c3ccccc32)c1=O	0	-	0	0	0	0
O=C(C[C@H]1C[C@H]2c3cc(NC(=O)Nc4ccccc4)ccc3O[C@H]2[C@H](CO)O1)NCc1cccnc1	0	-	-	-	0	-
COc1ccc(CC(NC(C)=O)C(=O)NC2CCN(c3nc(C)cc(C)c3C#N)CC2)cc1OC (centres undefined)	0	0	0	0	-	0
CCNc1ncnc2c1cnn2C1CCCO1 (centres undefined)	74.3	0	0	0	0	0
Cc1ccc(S(=O)(=O)CCC(=O)c2cccc([N+](=O)[O-])c2)cc1	0	0	0	+	0	0
COc1cccc(C(=O)Nc2cccc(-c3ccc(N4CCOCC4)nn3)c2)c1	0	0	0	0	-	0
CS(=O)(=O)Nc1ccc2c(c1)[C@H]1C[C@@H](CC(=O)NCC3CC3)O[C@H](CO)[C@H]1O2	0	-	-	-	0	-
Cc1ccccc1-c1cnc2c(c1)C(=O)N([C@@H](C)CO)C[C@@H](C)[C@H](CN(C)C(=O)c1cccnc1)O2	0	-	-	-	0	-
CCOc1ccccc1/C=N/NC(=O)c1cccc(S(=O)(=O)N2CCOCC2)c1	0	0	82.1	0	0	0
Cc1ccc(OCC(=O)Nc2ccc(C)c(S(=O)(=O)N3CCCCCC3)c2)c([N+](=O)[O-])n1	0	0	73.5	0	0	0
CNC[C@H]1Oc2c(NC(=O)Nc3ccc4c(c3)OCO4)cccc2C(=O)N([C@H](C)CO)C[C@@H]1C	64[16.7 µM]	-	-	-	0	-
COc1cc(C(=O)Nc2ccc(Cl)c([N+](=O)[O-])c2)cc(OC)c1OC	0	0	80	0	-	0
CC(C)CC(COCc1ccc(Cl)cc1)N1CCN(C(=O)c2cccc(C(F)(F)F)c2)CCC1=O (centres undefined)	0	0	0	0	0	0
COc1cccc(/C=N/Nc2ncnc3scc(-c4ccccc4)c23)c1O	0	0	115	0	-	0
C[C@H]1CN([C@@H](C)CO)S(=O)(=O)c2ccc(C#Cc3ccc(F)cc3)cc2O[C@@H]1CN(C)C(=O)c1ccccn1	0	-	-	-	0	-
O=C1[C@H]2[C@@H](c3ccc(F)cc3)N3C(=O)N(c4ccccc4)C(=O)[C@@]3(Cc3ccc(Cl)cc3)[C@H]2C(=O)N1C1CCCCC1	100	0	0	0	0	0
CC(C)CCN1CCC(CN2C(=S)NC[C@@H]2Cc2ccccc2)CC1	-	0	0	0	0	0
COc1ccc(NC(=O)/C(C#N)=C/c2c(C)nn(-c3ccc(F)cc3)c2Cl)cc1Cl	-	0	71	-	0	0
Cc1ccc(-n2nc3c(c2NC(=O)c2ccco2)CS(=O)C3)cc1 (centres undefined)	88.3	0	0	0	0	0
